{"source": "ChEMBL document CHEMBL4316599", "about": "“Synthesis, in vitro and in vivo biological evaluation of substituted 3-(5-imidazo[2,1-b]thiazolylmethylene)-2-indolinones as new potent anticancer agents” (Eur J Med Chem, 2019)", "assay_type_in_all_cases": "functional", "key": {"HT-29": {"tested_on": "HT-29", "experiment": "Cell cycle arrest in human HT-29 cells assessed as reduction in accumulation of cells at S phase up to 1000 nM after 24 hrs by propidium iodide staining-based flow cytometric analysis", "how_it_was_run": "(§1)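 Cells exposed to a range of concentrations for 24 h (HeLa at 5×10^5 cells), then fixed in ice-cold 70% ethanol. Lysis buffer with RNase A and 0.1% Triton X-100 was applied before PI staining. DNA content was read by flow cytometry and G1/S/G2/M fractions taken from DNA histograms. Mean ± SEM of two independent experiments.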"}, "A549": {"tested_on": "A549", "experiment": "Cell cycle arrest in human A549 cells assessed as reduction in accumulation of cells at S phase up to 600 nM after 24 hrs by propidium iodide staining-based flow cytometric analysis", "how_it_was_run": "as §1"}, "Ovarian carcinoma cell": {"tested_on": "Ovarian carcinoma cell", "experiment": "Cytotoxicity against human ovarian cancer cells after 48 hrs by SRB assay", "how_it_was_run": "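NCI-60 screen: single-dose pass at 10^-5 M, then a five-concentration assay from 10^-9 to 10^-4 M (highest 100 μM). Exposure was 48 h under standard NCI protocols. GI50, TGI and LC50 were derived per cell line and averaged by subpanel. Repeated tests are the mean of two experiments.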"}}, "note": "Active and inactive are the calls of the source. The calls are words filed in the database; no cut-off is given here.", "data": [{"smiles": "O=C1Nc2c(ccc3ccccc23)C1=Cc1c(-c2ccncc2)nc2sccn12", "values": [{"measurement": "Activity", "setting": "HT-29", "value": "Active"}, {"measurement": "Activity", "setting": "A549", "value": "Active"}, {"measurement": "GI50", "setting": "Ovarian carcinoma cell", "value": 0.05, "unit": "µM"}, {"measurement": "LC50 (50% lethal concentration)", "setting": "Ovarian carcinoma cell", "value": 80, "unit": "µM"}, {"measurement": "TGI", "setting": "Ovarian carcinoma cell", "value": 73.8, "unit": "µM"}]}]}
